High-throughput results (PubChem BioAssay)
The list is not random: actives were taken first. Their share in the collection is about 3.7%.
procasp3 activ: activators of human procaspase-3 | 330,000 compounds, 0.11% hits | activation, % at 8.5 µM | P42574 | recombinant procaspase-3 D3A, Ac-DEVD-pNA absorbance 405 nm;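 active means activation above the mean of all tested compounds plus 3 SD, cut at about 21% in these data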;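 further: 0% = DMSO alone and 100% = DMSO wells spiked with extra 5 µM PC-3 D3A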
Target sequence (P42574 whole entry D9A/D28A/D175A): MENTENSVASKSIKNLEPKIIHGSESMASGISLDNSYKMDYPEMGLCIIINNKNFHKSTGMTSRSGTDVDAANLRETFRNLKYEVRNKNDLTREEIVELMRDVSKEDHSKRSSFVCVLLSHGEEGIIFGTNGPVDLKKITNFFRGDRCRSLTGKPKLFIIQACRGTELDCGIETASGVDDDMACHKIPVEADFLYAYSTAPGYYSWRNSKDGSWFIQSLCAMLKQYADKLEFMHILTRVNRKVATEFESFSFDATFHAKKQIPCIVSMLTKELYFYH
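material = Procaspase-3 D3A mutant | probe or stimulus = Ac-DEVD-pNA | compound = single dose, 8.5 µM nominal compound, 0.8% DMSO | timing = 1 h preincubation, 2 h reaction | measured by = 405 nm absorbance of p-nitroaniline, reads at 0 and 120 min | benchmarks = DMSO-only low control, 5 µM PC-3 D3A high control | repeats = singlicate, each compound tested once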
aDG glyco act: alpha-DG glycosylation activation | Pro5-aDG cells, alpha-DG glycosylation AlphaScreen (IIH6); 0% Pro5, 100% B10-LARGE cell signal | activation, % at 10 µM | 360,000 compounds, 0.22% hits | AID 624168;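 active means activation of at least 8% versus controls, or a plate z-score of at least 8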;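 further: Pro5 are CHO cells carrying HIG-tagged alpha-DG that lacks glycosylation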
proCasp7 act: counter-screen for procaspase-3 activators: activators of human procaspase-7; AID 463210; P55210; 330,000 compounds, 0.093% hits; activation, % at 8.5 µM; recombinant procaspase-7, Ac-DEVD-pNA absorbance 405 nm; D23A/D198A/D206A triple mutant, cannot self-cleave; scale: DMSO 0, 5 µM enzyme 100;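 active means percent activation above the screen-wide mean plus 3 SD, cut at about 25% in these data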
Target sequence (P55210 whole entry D23A/D198A/D206A): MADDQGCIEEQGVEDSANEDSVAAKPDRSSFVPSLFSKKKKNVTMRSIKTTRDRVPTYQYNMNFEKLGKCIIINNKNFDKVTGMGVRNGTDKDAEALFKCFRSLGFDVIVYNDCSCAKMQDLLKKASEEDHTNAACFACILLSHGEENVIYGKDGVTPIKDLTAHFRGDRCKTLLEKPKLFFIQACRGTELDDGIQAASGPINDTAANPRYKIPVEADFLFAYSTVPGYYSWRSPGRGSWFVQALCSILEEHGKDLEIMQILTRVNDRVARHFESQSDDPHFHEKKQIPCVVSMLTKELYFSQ
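Assay system: Uncleavable procaspase-7 mutant enzyme | Input: 2 µM procaspase-7 mutant as dispensed | Timing: 1 h compound preincubation, 2 h substrate cleavage, 25 °C | Repeats: One well per compound | Control set: DMSO wells as 0%, DMSO with 5 µM added PC-7 as 100% | Technique: Epi-absorbance of released pNA at 405 nm, two timepoints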
GRIN3A LBD mod: modulates the human NR3A ligand-binding domain; NR3A LBD differential scanning fluorimetry, Tm shift; 0% = protein alone, 100% = glycine-bound protein; Tm shift relative to glycine control, % at 25 µM; 340,000 compounds, 2.5% hits;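 active means melting temperature shift of at least 10% of the positive control shift, at one fixed dose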
MPTP inh: inhibitors of mitochondrial permeability transition pore. isolated mouse mitochondria, Ca2+ swelling absorbance, 30 min. inhibition, % at 10 µM. 360,000 compounds, 1.4% hits. AID 602449;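 active means inhibition of 50% or more, scaled per plate between neutral and stimulator controls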;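 further: 0% = DMSO wells given calcium and 100% = 1 mM EGTA wells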
MPTP counter: mitochondrial membrane potential, counter-screen; isolated mitochondria, Rhodamine 123 fluorescence; shares compounds with MPTP inh; inhibition, % at 10 µM; 5,000 compounds, 78% hits; in the data active means inhibition above about 22%;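 further: 0% = DMSO vehicle and 100% = positive control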
MPTP swell DR: MPTP inhibition, dose response swelling confirmation | AID 651561 | shares compounds with MPTP inh | 780 compounds, 58% hits | IC50, µM | isolated mitochondria swelling, absorbance; in the data active means IC50 below about 20 µM
MPTP counter DR: MPTP inhibitor counter-screen activity, dose response; AID 651564; isolated mitochondria counterscreen, fluorescence read-out; shares compounds with MPTP inh; IC50, µM; 780 compounds, 49% hits; in the data active means IC50 below about 80 µM
An asterisk follows results filed as active; i = inactive; · = no result shown.

SMILES	procasp3 activ	aDG glyco act	proCasp7 act	GRIN3A LBD mod	MPTP inh	MPTP counter	others
CCCCOc1ccc(C(=O)Nc2ccc(N3CCN(C)CC3)cc2)cc1	-2.6	7.3	-4.4	-4.2	89.5*	-8.4	MPTP swell DR=i;MPTP counter DR=>80
CC(C)CCN(C(=S)Nc1cccc(C(F)(F)F)c1)C(C)c1ccccn1 (configuration not stated)	-5.3	0.2	-6.8	-6.1	63.1*	74.5*
CN1CCN(c2ccc(Cl)cc2NC(=O)c2cc(=O)[nH]c3ccccc23)CC1	1.4	-0.2	0.9	0.4	-2.1	·
CCOc1ccccc1OCC(=O)Nc1ccc(N2CCOCC2)cc1N1CCOCC1	·	-0.2	·	1.9	1.4	·
Cc1ccc(/C(N)=N/OC(=O)c2cccs2)cc1	5.1	0.0	-5.4	-11.0	1.4	·
Cc1cc(Oc2ccccc2)nc(SCC(=O)Nc2ccc(Cl)c(Cl)c2)n1	4.5	0.7	17.6	2.6	73.1*	72.4*
O=c1[nH][nH]c2c1[C@@H](c1ccc(F)cc1)O[C@H](CCOCc1ccccc1)C2	·	0.0	·	·	0.6	·
CC(C)(C)CC(C)(C)NCC(O)COc1ccc2c(c1)CCC2 (configuration not stated)	-0.2	4.6	-0.1	-0.4	95.0*	-11.6	MPTP swell DR=4.24*;MPTP counter DR=48.3*
CCOC(=O)c1c(NC(=O)CSc2nc3cc(Cl)ccc3s2)sc(C(C)=O)c1C	0.6	·	8.4	·	·	·
O=C(CN1CCN(S(=O)(=O)c2ccccc2F)CC1)N1CCc2ccccc2C1	7.8	0.5	-3.0	1.1	0.0	·
Nc1cc(=O)nc(SCC(=O)N(C2CCCCC2)C2CCCCC2)n1-c1ccccc1	2.1	0.0	-16.1	-1.2	64.1*	-11.9	MPTP swell DR=>100;MPTP counter DR=>80
COc1cccc(S(=O)(=O)N(C)C[C@@H]2OCc3cnnn3CCCC(=O)N([C@@H](C)CO)C[C@H]2C)c1	·	-0.2	·	·	-0.5	·
N#CCCN(C(=O)COC(=O)CCNS(=O)(=O)c1ccccc1)c1ccccc1	5.5	-0.2	5.7	-0.3	-0.4	·
Cc1ccc(NC(=O)c2cc3ccccc3oc2=N)cc1	-6.5	-0.1	3.2	-1.0	0.9	·
COCC1CCCCN1C(=O)c1cc(COc2ccc3ncccc3c2)on1 (configuration not stated)	-0.8	2.5	8.0	-2.5	99.9*	101.4*
Cc1ccc(C(=O)Nc2ccc(Cc3ccncc3)cc2)cc1[N+](=O)[O-]	-0.7	0.7	-3.0	-10.8	99.1*	64.2*
Cn1cnnc1SCC(=O)NNC(=O)c1ccc([N+](=O)[O-])cc1	-4.8	0.0	10.3	-0.8	0.5	·
CC1=C(C(=O)N(C)C)CC(CC(=O)NCC2CCCCC2)C(=O)N1Cc1ccccc1 (configuration not stated)	·	0.0	·	·	-0.1	·
CN(C)CCOc1ccc(-c2c(-c3ccccc3)sc3ccccc23)cc1	-2.4	0.6	-4.1	-9.9	103.8*	-17.0
N#Cc1cccc(C#N)c1Oc1ccc(S(=O)(=O)Nc2ccccc2)cc1	7.2	0.2	-1.4	-0.9	53.9*	15.5	MPTP swell DR=i;MPTP counter DR=29.9*
CC(C)C(=O)N1CCC(CN=CC2=C(O)CC(C)(C)CC2=O)CC1	1.4	0.7	6.7	-1.2	69.4*	113.2*
O=C(Cc1c[nH]c2ccccc12)NCC(=O)Nc1ccc(F)c(F)c1F	5.4	0.0	-12.3	1.1	-1.8	·
COc1cc(OC)c(NC(=O)c2cc3ccccc3cc2O)cc1Cl	·	-0.1	·	26.1*	90.5*	32.9*
CCC1CCCCN1C(=O)c1cc(COc2ccc3ncccc3c2)on1 (configuration not stated)	1.4	7.6*	6.5	-0.4	104.0*	81.1*
O=C(COc1ccccc1)Nc1ccccc1NS(=O)(=O)c1cccs1	-4.6	0.2	-4.8	-7.6	8.6	·
SMILES	procasp3 activ	aDG glyco act	proCasp7 act	GRIN3A LBD mod	MPTP inh	MPTP counter	others
Cc1cc(C)c(N2CCN(S(=O)(=O)N3CCCCCC3)CC2)c(C)c1	11.2	0.6	2.0	-1.6	78.9*	13.3	MPTP swell DR=i;MPTP counter DR=17.4*
Cc1ccccc1Nc1nc(N)nc(CSc2nc3ccccc3c(=O)n2C)n1	1.0	3.3	-1.2	-2.8	57.2*	22.1*
COc1ccc(NC(=O)c2cc([N+](=O)[O-])ccc2O)cc1	1.9	0.4	-13.8	2.7	91.6*	94.9*
CC(C)(C)c1ccc(CC(=O)N2CCC2(C)C(=O)NCc2cccc3ccccc23)cc1 (configuration not stated)	·	2.1	·	·	1.4	·
FC(F)(F)c1cccc(NC(=S)NCc2ccccc2)c1	1.3	0.1	-5.0	2.8	105.8*	114.5*
Cc1ccccc1NC(=O)CSc1ccc(-c2ccc(-n3cccn3)cc2)nn1	6.4	-0.2	-0.6	0.8	1.0	·
COc1cc(CCc2ccccc2)c(C(=O)O)c(O)c1CC=C(C)C	·	-0.2	·	-4.4	93.3*	68.9*
O=C(Cn1nnc(-c2cc(C(F)(F)F)cc(C(F)(F)F)c2)n1)NNC(=S)Nc1ccc(Cl)cc1	10.1	-0.1	-6.2	35.9*	83.6*	61.4*
Cc1c(C(=O)Nc2cccc([N+](=O)[O-])c2)csc1-c1ccccc1	-3.6	3.1	3.5	12.8*	84.6*	89.0*
CCOC(=O)c1ccc(NC(=O)c2cccc(S(=O)(=O)N3c4ccccc4CC3C)c2)s1 (configuration not stated)	-3.3	0.1	8.2	25.4*	73.5*	73.2*
CN1CCN(c2ccccc2NC(=O)C(Cc2ccccc2)n2cccc2)CC1 (configuration not stated)	-3.2	3.2	-3.7	-2.9	81.3*	-12.2	MPTP swell DR=i;MPTP counter DR=>80
OC(c1ccc(Cl)c(F)c1)c1ncc(-c2cccc3ccccc23)[nH]1 (configuration not stated)	·	0.3	·	·	11.5	·
O=C(O)c1ccc2c(=O)n3c(nc2c1)/C(=C/c1cccc(O)c1)CC3	4.8	-0.1	0.2	1.2	0.3	·
CCOC(=O)c1cc(-c2ccccc2)sc1NC(=O)C(C)OC(=O)c1cccnc1OCC (configuration not stated)	-13.0	-0.1	1.2	0.8	67.6*	-0.6	MPTP swell DR=>100;MPTP counter DR=>80
CCSC1=NSC2=NC(=O)/C(=C\c3coc4ccccc4c3=O)C(=N)N12	-32.2	0.1	-14.4	10.9*	101.0*	74.1*
O=c1[nH]c2cnn(-c3ccccc3)c2c(=O)n1O	·	-0.1	·	-0.3	-2.4	·
CCC(C)NC(=O)CCn1c(=O)c2cccn2c2ccc(F)cc21 (configuration not stated)	·	0.0	·	-2.7	-1.1	·
